Measurements: ChEMBL document CHEMBL1122001, “Darmstoff analogues. 2. Ring and side-chain effects on smooth-muscle contraction” (1982)
Calls of active or inactive are those of the source. The rule behind the calls is not given here.

What was measured:
Format in all cases: functional
Cavia porcellus [1] = organism: Cavia porcellus; assay: Compound was tested for its ability to cause contraction of guinea pig ileum; Inactive
Cavia porcellus [2] = organism: Cavia porcellus; assay: Potency for guinea pig ileum contraction relative to acetylcholine
In short: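 Ileal strip held in an oxygenated (95% O2/5% CO2) buffer bath under 1-g tension, with contraction magnitude recorded on a dynograph. An acetylcholine control response curve was run first, then a test compound curve after tissue recovery. The value is the ratio of the doses giving 50% of maximal response.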

Cavia porcellus [3] = organism: Cavia porcellus; assay: Compound was tested for its ability to cause contraction of guinea pig ileum; Active
Cavia porcellus [4] = organism: Cavia porcellus; assay: Concentration required for half-maximal contraction of guinea pig ileum

Row | SMILES | Activity (Cavia porcellus [1]) | further results
1 | CCCCCCCCCCCCCCCC1CCC(COP(=O)(O)O)C1 (stereo not drawn) | inactive | –
2 | CCCCCCCC/C=C/CCCCCCCC1OCC(COP(=O)([O-])O)O1.[Na+] (cis isomer) | – | Potency (Cavia porcellus [2]): 0.4%; Activity (Cavia porcellus [3]): Active
3 | CCCCCCCC/C=C/CCCCCCCC1CCC(COP(=O)(O)O)O1 (stereo not drawn) | inactive | –
4 | CCCCCCCC/C=C/CCCCCCCC1COC(COP(=O)([O-])O)CO1.[Na+] (stereo not drawn) | – | Potency (Cavia porcellus [2]): 0.05%; Concentration (Cavia porcellus [4]): 16 µM; Activity (Cavia porcellus [3]): Active
5 | CCCCCCCCCCCCCCCC1COC(COP(=O)(O)O)CO1 (stereo not drawn) | inactive | –
6 | CCCCCCCCCCCCCCCC1OCC(COP(=O)(O)O)O1 (stereo not drawn) | inactive | –
7 | CCCCCCCC/C=C/CCCCCCCC1OC(COP(=O)(O)O)CS1 (cis isomer) | inactive | –
8 | CCCCCCCC/C=C/CCCCCCCC1CCC(COP(=O)(O)O)C1 (cis isomer) | inactive | –
9 | CCCCCCCCCCCCCCCC1CCC(COP(=O)(O)O)O1 (stereo not drawn) | inactive | –
10 | CCCCCCCCCCCCCCCC1OC(COP(=O)(O)O)CS1 (stereo not drawn) | inactive | –
